We go through 19 molecules from ChEMBL document CHEMBL3297685, “Carbonic anhydrase inhibitors: Synthesis, molecular docking, cytotoxic and inhibition of the human carbonic anhydrase isoforms I, II, IX, XII with novel benzenesulfonamides incorporating pyrrole, pyrrolopyrimidine and fused pyrrolopyrimidine moieties” (Bioorg Med Chem, 2014).

Structures are written as SMILES.

One assay addresses Carbonic anhydrase 9 (Homo sapiens, UniProt Q16790). Description: Inhibition of human recombinant carbonic anhydrase 9 preincubated for 15 mins by stopped-flow CO2 hydrase assay.
In assay [1] the test system is MCF7. Nature of the assay: Cytotoxicity against human MCF7 cells assessed as cell survival at 10 uM after 48 hrs by […]. It counts as functional. Particulars: MCF7, 48 h, read-out: Survival. Put shortly: (§1)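 MCF-7 human breast tumour cells seeded at 10^4 cells/well and left 24 h to attach. Compounds in DMSO added at 10, 25, 50 or 100 µM, triplicate wells per concentration, 48 h at 37 °C, 5% CO2. Cells fixed and stained 30 min with 0.4% SRB in 1% acetic acid, bound dye recovered in Tris-EDTA, absorbance read. Surviving fraction reported.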

Assay [2] relates to MCF7. Description: Cytotoxicity against human MCF7 cells assessed as cell survival at 25 uM after 48 hrs by […]. Particulars: MCF7, 48 h, read-out: Survival. The assay is classed as functional. The gist of the method:
as §1

For assay [3], the system named is MCF7. Nature of the assay: Cytotoxicity against human MCF7 cells assessed as cell survival at 50 uM after 48 hrs by […]. It counts as functional. Conditions: MCF7, 48 h, read-out: Survival. The gist of the method: as §1
The subject of assay [4] is MCF7. Nature of the assay: Cytotoxicity against human MCF7 cells assessed as reduction in cell survival after 48 hrs by MTT assay. Conditions: MCF7, 48 h. Background: Formazan colour is commonly taken as a measure of viable cells.
In assay [5] the test system is MCF7. Nature of the assay: Cytotoxicity against human MCF7 cells assessed as cell survival at 100 uM after 48 hrs by SRB assay. Conditions: MCF7, 48 h, read-out: Survival.

On to `CCOC(=O)C1=C(N)N=C2c3c(-c4ccc(Br)cc4)cn(-c4ccc(S(N)(=O)=O)cc4)c3N=CN2N=C1`, for which the Ki on Carbonic anhydrase 9 is 3 nM. Besides, in the assay on MCF7 [1], the viability at 10 µM was 37.2%. The viability at 25 µM in the assay on MCF7 [2] is 37.7%. Also, in the assay on MCF7 [3], the viability at 50 µM worked out at 35.3%. Moreover, the half-inhibitory concentration (IC50) in the assay with MCF7 [4] worked out at 7.84 µM. For the same molecule, in the assay on MCF7 [5], the viability at 100 µM worked out at 39.1%.

On to `N#Cc1c(-c2ccc(Br)cc2)cn(-c2ccc(S(N)(=O)=O)cc2)c1N`, for which, at Carbonic anhydrase 9, the Ki came out at 6.3 nM. The viability at 10 µM in the assay with MCF7 [1] came to 32.7%. In addition, in the assay with MCF7 [2], the viability at 25 µM turned out to be 27.3%. Besides, the viability at 50 µM in the assay with MCF7 [3] came out at 23.3%. The IC50 in the assay with MCF7 [4] is 7.56 µM. The viability at 100 µM in the assay on MCF7 [5] stood at 25.5%.

Regarding `COc1cccc2c1C(=O)c1c(O)c3c(c(O)c1C2=O)C[C@@](O)(C(=O)CO)C[C@@H]3O[C@H]1C[C@H](N)[C@H](O)[C@H](C)O1` [DOXORUBICIN], the viability at 10 µM with MCF7 [1] came to 31.4%. Further, the viability at 25 µM with MCF7 [2] amounted to 30.9%. Also, the viability at 50 µM with MCF7 [3] amounted to 25.1%. In addition, the viability at 100 µM with MCF7 [5] came to 26.6%.

In the case of `N#CC1=C(N)N=C2c3c(-c4ccc(Br)cc4)cn(-c4ccc(S(N)(=O)=O)cc4)c3N=CN2N=C1`, at Carbonic anhydrase 9, the Ki came to 3.1 nM. Further, the viability at 10 µM in the assay on MCF7 [1] was determined as 38.2%. Further, the viability at 25 µM in the assay on MCF7 [2] stood at 38%. The viability at 50 µM in the assay on MCF7 [3] is 40.1%. For the same molecule, in the assay with MCF7 [4], the IC50 was determined as 8.11 µM. In the assay with MCF7 [5], the viability at 100 µM turned out to be 37.9%.

On to `CC1=CC(C)=NN2C=Nc3c(c(-c4ccc(Br)cc4)cn3-c3ccc(S(N)(=O)=O)cc3)C2=N1`, for which the Ki at Carbonic anhydrase 9 is 49.6 nM. The viability at 10 µM in the assay with MCF7 [1] amounted to 38%. The viability at 25 µM with MCF7 [2] was 28.5%. In the assay on MCF7 [3], the viability at 50 µM came out at 33.2%. Besides, the IC50 in the assay on MCF7 [4] turned out to be 7.84 µM. In addition, the viability at 100 µM with MCF7 [5] was 37.5%.

Turning to `CCO/C=N/c1c(C#N)c(-c2ccc(Br)cc2)cn1-c1ccc(S(N)(=O)=O)cc1`, on Carbonic anhydrase 9, the Ki is 3.9 nM. Further, the viability at 10 µM in the assay with MCF7 [1] amounted to 34%. Also, the viability at 25 µM in the assay on MCF7 [2] was found to be 29.4%. Also, in the assay on MCF7 [3], the viability at 50 µM was 24.6%. For the same molecule, in the assay on MCF7 [4], the concentration for half-maximal inhibition (IC50) worked out at 7.56 µM. Moreover, in the assay with MCF7 [5], the viability at 100 µM was 25.6%.

Turning to `NS(=O)(=O)c1ccc(-n2cc(-c3ccc(Br)cc3)c3c2N=CN2NC(=O)CN=C32)cc1`, the viability at 10 µM in the assay on MCF7 [1] amounted to 39.3%. Further, the viability at 25 µM with MCF7 [2] was found to be 35.8%. For the same molecule, the viability at 50 µM with MCF7 [3] amounted to 33.7%. Moreover, the concentration for half-maximal inhibition (IC50) in the assay with MCF7 [4] stood at 8.11 µM. In addition, the viability at 100 µM in the assay with MCF7 [5] came to 36.2%.

Regarding `NS(=O)(=O)c1ccc(-n2cc(-c3ccc(Br)cc3)c3c2ncn2nc4c5ccccc5nc-4nc32)cc1`, the viability at 10 µM with MCF7 [1] was found to be 34.7%. For the same molecule, in the assay on MCF7 [2], the viability at 25 µM was 33.8%. In addition, in the assay on MCF7 [3], the viability at 50 µM came to 31.5%. In addition, the half-maximal inhibitory concentration (IC50) in the assay with MCF7 [4] was determined as 7.84 µM. The viability at 100 µM with MCF7 [5] is 38.1%.

In the case of `CC(=O)N1C(=O)/C(=N\n2cnc3c(c(-c4ccc(Br)cc4)cn3-c3ccc(S(N)(=O)=O)cc3)c2=N)c2ccccc21`, the viability at 10 µM with MCF7 [1] was 34.2%. Further, the viability at 25 µM with MCF7 [2] amounted to 28.7%. Further, the viability at 50 µM with MCF7 [3] came to 25.9%. In addition, in the assay with MCF7 [4], the IC50 was 7.56 µM. Further, in the assay with MCF7 [5], the viability at 100 µM was 32.6%.

Take `CCOC(=O)Cc1nc2c3c(-c4ccc(Br)cc4)cn(-c4ccc(S(N)(=O)=O)cc4)c3ncn2n1`: the Ki at Carbonic anhydrase 9 turned out to be 3 nM. Further, the viability at 10 µM in the assay with MCF7 [1] amounted to 42.6%. In the assay with MCF7 [2], the viability at 25 µM is 41%. Further, the viability at 50 µM in the assay on MCF7 [3] came to 34.8%. Also, the IC50 in the assay with MCF7 [4] came to 8.94 µM. Moreover, the viability at 100 µM in the assay with MCF7 [5] was 33.5%.

Regarding `N=c1c2c(-c3ccc(Br)cc3)cn(-c3ccc(S(N)(=O)=O)cc3)c2ncn1N`, the Ki at Carbonic anhydrase 9 came out at 2.7 nM. The viability at 10 µM in the assay with MCF7 [1] is 33%. Also, in the assay on MCF7 [2], the viability at 25 µM is 30.9%. For the same molecule, the viability at 50 µM in the assay on MCF7 [3] was 22.7%. The IC50 in the assay on MCF7 [4] is 7.29 µM. The viability at 100 µM with MCF7 [5] worked out at 26.8%.

`CC(=O)Cc1nc2c3c(-c4ccc(Br)cc4)cn(-c4ccc(S(N)(=O)=O)cc4)c3ncn2n1`: the inhibitory constant (Ki) on Carbonic anhydrase 9 was 3.1 nM. Besides, in the assay with MCF7 [1], the viability at 10 µM worked out at 40%. Also, in the assay with MCF7 [2], the viability at 25 µM was 39.9%. Moreover, the viability at 50 µM in the assay with MCF7 [3] came out at 36.5%. Moreover, the IC50 in the assay on MCF7 [4] came to 8.94 µM. Besides, the viability at 100 µM in the assay on MCF7 [5] came out at 35%.

Take `CCOC(=O)c1nc2c3c(-c4ccc(Br)cc4)cn(-c4ccc(S(N)(=O)=O)cc4)c3ncn2n1`: the Ki at Carbonic anhydrase 9 was 2.7 nM. In addition, the viability at 10 µM in the assay on MCF7 [1] was 30.5%. Also, in the assay with MCF7 [2], the viability at 25 µM was 28.1%. In addition, the viability at 50 µM with MCF7 [3] turned out to be 27.4%. For the same molecule, the IC50 in the assay with MCF7 [4] was 7.29 µM. In addition, in the assay with MCF7 [5], the viability at 100 µM amounted to 30.9%.

Regarding `C/C(CC(=O)c1ccccc1)=N/n1cnc2c(c(-c3ccc(Br)cc3)cn2-c2ccc(S(N)(=O)=O)cc2)c1=N`, the Ki at Carbonic anhydrase 9 turned out to be 2.8 nM. Besides, in the assay on MCF7 [1], the viability at 10 µM was 38.1%. Also, the viability at 25 µM in the assay with MCF7 [2] worked out at 33.3%. For the same molecule, in the assay on MCF7 [3], the viability at 50 µM amounted to 25.1%. Further, the half-inhibitory concentration (IC50) with MCF7 [4] was 7.84 µM. Further, the viability at 100 µM with MCF7 [5] was 30.1%.

In the case of `NS(=O)(=O)c1ccc(-n2cc(-c3ccc(Br)cc3)c3c2ncn2nnnc32)cc1`, the viability at 10 µM in the assay on MCF7 [1] came out at 34.8%. The viability at 25 µM in the assay with MCF7 [2] worked out at 29.4%. In the assay with MCF7 [3], the viability at 50 µM stood at 25.4%. The half-maximal inhibitory concentration (IC50) with MCF7 [4] turned out to be 7.84 µM. The viability at 100 µM with MCF7 [5] was 21.6%.

As for `N#Cc1c(N)nn2cnc3c(c(-c4ccc(Br)cc4)cn3-c3ccc(S(N)(=O)=O)cc3)c12`, the Ki at Carbonic anhydrase 9 turned out to be 2.4 nM. The viability at 10 µM in the assay with MCF7 [1] stood at 34.7%. Moreover, in the assay with MCF7 [2], the viability at 25 µM was 29.2%. The viability at 50 µM in the assay with MCF7 [3] came to 21.3%. Moreover, the IC50 in the assay with MCF7 [4] is 7.56 µM. In addition, in the assay on MCF7 [5], the viability at 100 µM turned out to be 22.1%.

On to `CCOC(=O)n1c(=O)nc2c3c(-c4ccc(Br)cc4)cn(-c4ccc(S(N)(=O)=O)cc4)c3ncn21`, for which the Ki at Carbonic anhydrase 9 turned out to be 2.6 nM. Besides, the viability at 10 µM with MCF7 [1] was 36.1%. Moreover, the viability at 25 µM in the assay on MCF7 [2] was determined as 31.1%. For the same molecule, the viability at 50 µM in the assay with MCF7 [3] turned out to be 23.2%. For the same molecule, the IC50 with MCF7 [4] was found to be 7.56 µM. Also, in the assay on MCF7 [5], the viability at 100 µM is 21.6%.

As to `NS(=O)(=O)c1ccc(-n2cc(-c3ccc(Br)cc3)c3c2ncn2[nH]c(=O)c(=O)nc32)cc1`, the Ki at Carbonic anhydrase 9 turned out to be 325 nM. In addition, the viability at 10 µM in the assay with MCF7 [1] came to 43.6%. Further, the viability at 25 µM in the assay on MCF7 [2] was determined as 36.6%. Besides, the viability at 50 µM with MCF7 [3] turned out to be 35%. The IC50 in the assay with MCF7 [4] came out at 8.66 µM. The viability at 100 µM in the assay with MCF7 [5] turned out to be 35.8%.

With `CC1=NN2C=Nc3c(c(-c4ccc(Br)cc4)cn3-c3ccc(S(N)(=O)=O)cc3)C2=NC(c2ccccc2)=C1`, on Carbonic anhydrase 9, the Ki came to 3.6 nM. In addition, in the assay on MCF7 [1], the viability at 10 µM came to 30.3%. For the same molecule, the viability at 25 µM in the assay on MCF7 [2] stood at 30.6%. For the same molecule, the viability at 50 µM in the assay with MCF7 [3] was 27.7%. In the assay with MCF7 [4], the IC50 came out at 7.29 µM. For the same molecule, the viability at 100 µM with MCF7 [5] stood at 28%.

Broadly, the Ki is the equilibrium dissociation constant of an inhibitor or competing ligand from its target. Usually IC50 stands for the concentration that gives 50% inhibition.
